In ChEMBL document CHEMBL4513216, “Probing the Open Global Health Chemical Diversity Library for Multistage-Active Starting Points for Next-Generation Antimalarials” (ACS Infect Dis, 2020):

Assay: Toxicity liver stage against HepG2, at 10uM
Format: cell-based
Set-up: test concentration 10 uM, cell line HepG2-A16-CD81EGFP
Details: human, HepG2-A16-CD81EGFP cells; read-out: INHIBITION
In short: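 Uninfected HepG2-A16-CD81EGFP cells, 3 × 10^3 per well, 1536-well, plated on prespotted compound at 10 μM final, parasite-free screening media added to match infected plates; puromycin 10 μM positive, DMSO 0.5% negative; run in parallel with 48 h PbLuc assay at 37 °C, 5% CO2; viability by CellTiter-Glo luminescence, normalized to controls.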

With `OCCCN1CCc2onc(C(c3ccccc3)c3ccccc3)c2C1` as the compound, how does the cytotoxicity at 10 µM read?
The cytotoxicity at 10 µM was -5.51%.

Which cytotoxicity at 10 µM does the source give for `N#Cc1ccc(CCC(=O)N2CCCC(n3cncn3)C2)cc1` (stereo unspecified) here?
Its cytotoxicity at 10 µM is -7.79%.

With `Cc1nn(C)c(N(C)C)c1CNCc1ccnn1C` as the compound, how does the cytotoxicity at 10 µM read?
The cytotoxicity at 10 µM was -3.35%.

For `CN(C)C(=O)CN1CCc2ncnc(C3CC3)c2CC1`, which cytotoxicity at 10 µM is on record?
Its cytotoxicity at 10 µM is -94.1%.

Which cytotoxicity at 10 µM does the source give for `O[C@@H]1CC(CNCc2cccc(Cl)c2)(COc2cnccn2)C[C@@H]1O` (stereo partly specified) here?
The cytotoxicity at 10 µM was -3.58%.

For `CS(=O)(=O)N1CCOC2(CCCN(c3cnccn3)C2)C1` (stereo unspecified), which cytotoxicity at 10 µM is on record?
Its cytotoxicity at 10 µM is -3.23%.

For `Cc1cnn(CC2CN(Cc3nc(C)c(C)o3)CCO2)c1` (stereo unspecified), which cytotoxicity at 10 µM is on record?
Its cytotoxicity at 10 µM is -3.88%.

For `CCCN1CCCC2(CCN(Cc3cncn3C3CCCCC3)C2)C1=O` (stereo unspecified), which cytotoxicity at 10 µM is on record?
Its cytotoxicity at 10 µM is 5.89%.

Which cytotoxicity at 10 µM does the source give for `CNC(=O)CN(C)c1cncc(OCC(C)C)n1` here?
Its cytotoxicity at 10 µM is 0.137%.

For `O=C(CN1CCCC1c1nc2cc(F)ccc2[nH]1)NCc1ccccn1` (stereo unspecified), which cytotoxicity at 10 µM is on record?
Its cytotoxicity at 10 µM is -0.748%.

Which cytotoxicity at 10 µM does the source give for `O=C(c1ccc[nH]1)N1CCC2(CCCN2Cc2cccnc2)CC1` here?
The cytotoxicity at 10 µM was 6.89%.

With `Cc1ccc(C(C(=O)N2CCC(Cc3noc(C)n3)CC2)N(C)C)cc1` (stereo unspecified) as the compound, how does the cytotoxicity at 10 µM read?
The cytotoxicity at 10 µM was -5.37%.

Which cytotoxicity at 10 µM does the source give for `CCCc1n[nH]c(C2CN(C(=O)c3cccc4cn[nH]c34)CCO2)n1` (stereo unspecified) here?
The cytotoxicity at 10 µM was -4.81%.

With `O=C([C@H]1CCCO1)N1CCc2ncnc(NC3CC3)c2CC1` as the compound, how does the cytotoxicity at 10 µM read?
Its cytotoxicity at 10 µM is -12.6%.

With `CC(C)N1CCOC(Cc2nn3c(Cc4ccccc4)nnc3s2)C1` (stereo unspecified) as the compound, how does the cytotoxicity at 10 µM read?
The cytotoxicity at 10 µM was -6.53%.

With `CC(c1ccccn1)N(C)Cc1cc2cc3c(cc2[nH]c1=O)OCO3` (stereo unspecified) as the compound, how does the cytotoxicity at 10 µM read?
The cytotoxicity at 10 µM was 11.7%.

With `O=C(NCc1ccccc1F)NCC(O)c1cccc(F)c1` (stereo unspecified) as the compound, how does the cytotoxicity at 10 µM read?
The cytotoxicity at 10 µM was -2.95%.

For `CSCCC(=O)NCc1cc2n(n1)CCN(C(=O)N(C)C)C2`, which cytotoxicity at 10 µM is on record?
Its cytotoxicity at 10 µM is -5.77%.

With `CCC(=O)N1CCCN(Cn2nc(C)c(Br)c2C)CC1` as the compound, how does the cytotoxicity at 10 µM read?
Its cytotoxicity at 10 µM is 6.1%.

Which cytotoxicity at 10 µM does the source give for `Cc1cc(C(=O)N2CC[C@](C)(O)[C@H](C)C2)c(C)n1C` here?
Its cytotoxicity at 10 µM is -1.43%.

Which cytotoxicity at 10 µM does the source give for `CC(=O)Nc1nc(CN2CCOC(Cn3cccn3)C2)cs1` (stereo unspecified) here?
The cytotoxicity at 10 µM was -5.69%.

Which cytotoxicity at 10 µM does the source give for `Cc1ccnc(C2CN(Cc3cnn(-c4ccccc4C(=O)O)c3)C2)n1` here?
The cytotoxicity at 10 µM was 6%.

For `CN(C)C(=O)C1CCC2(CCNCC2)C1` (stereo unspecified), which cytotoxicity at 10 µM is on record?
Its cytotoxicity at 10 µM is 8.59%.

Which cytotoxicity at 10 µM does the source give for `CNC(=O)C1CCN(C(=O)c2coc(COc3ccc(OC)cc3)n2)C1` (stereo unspecified) here?
Its cytotoxicity at 10 µM is -1.74%.

For `Cc1cccnc1NCCNC(=O)c1cnc(-c2cccs2)nc1O`, which cytotoxicity at 10 µM is on record?
Its cytotoxicity at 10 µM is 4.62%.

Which cytotoxicity at 10 µM does the source give for `CC(C)(C)OC(=O)NCC1CCN(C(=O)c2ccc(F)cc2F)C1` (stereo unspecified) here?
Its cytotoxicity at 10 µM is 11.5%.

For `O=C(NCC(F)(F)F)C1=NOC2(CCCNC2)C1` (stereo unspecified), which cytotoxicity at 10 µM is on record?
Its cytotoxicity at 10 µM is 2.16%.

With `COc1ccccc1N1CCN(Cc2cnc3c(c2)c(C)nn3C)CC1` as the compound, how does the cytotoxicity at 10 µM read?
The cytotoxicity at 10 µM was -0.949%.

With `COc1ccc(CNCc2ccnc(N3CCCC3)c2)c(OC)c1` as the compound, how does the cytotoxicity at 10 µM read?
Its cytotoxicity at 10 µM is 3.45%.

For `CCS(=O)(=O)N1CCC2(CCN(Cc3nccs3)CC2)CC1`, which cytotoxicity at 10 µM is on record?
The cytotoxicity at 10 µM was 7.13%.

With `COc1ccc(CNC(=O)NC2CCN(c3ccccc3)C2=O)cc1` (stereo unspecified) as the compound, how does the cytotoxicity at 10 µM read?
The cytotoxicity at 10 µM was -2.98%.

Which cytotoxicity at 10 µM does the source give for `COCC[C@]1(O)CCN(Cc2nnc(C)s2)C[C@H]1C` here?
The cytotoxicity at 10 µM was 8.62%.

With `CNc1cc(C2CN(C(=O)c3cnn(C)c3)CCO2)nc(C)n1` (stereo unspecified) as the compound, how does the cytotoxicity at 10 µM read?
The cytotoxicity at 10 µM was -5.42%.

With `CC(C(=O)N(C)C1CCCCC1)S(=O)(=O)Cc1csc(-c2cccs2)n1` (stereo unspecified) as the compound, how does the cytotoxicity at 10 µM read?
Its cytotoxicity at 10 µM is -4.27%.

For `Cn1nccc1-c1cncc(C2CCCN(S(C)(=O)=O)C2)n1` (stereo unspecified), which cytotoxicity at 10 µM is on record?
The cytotoxicity at 10 µM was 6.62%.

With `COCC(=O)N1CC[C@@H]2O[C@H](COCc3ccncc3)CC[C@@H]21` as the compound, how does the cytotoxicity at 10 µM read?
The cytotoxicity at 10 µM was 2.6%.

Which cytotoxicity at 10 µM does the source give for `CN(C)CCN1CC2(CCC1=O)CCN(C(=O)c1ccn(C)n1)CC2` here?
The cytotoxicity at 10 µM was -11%.

With `CC(C)OCCC(=O)NCC(O)c1c(Cl)cccc1Cl` (stereo unspecified) as the compound, how does the cytotoxicity at 10 µM read?
The cytotoxicity at 10 µM was -6.93%.

Which cytotoxicity at 10 µM does the source give for `COCc1nc2cc(NCc3nc(C)cs3)ccc2o1` here?
The cytotoxicity at 10 µM was -2.57%.

With `CN(Cc1ccccn1)C(=O)CC1CCOc2ccccc21` (stereo unspecified) as the compound, how does the cytotoxicity at 10 µM read?
Its cytotoxicity at 10 µM is 11.6%.

For `Cc1ccc(C(=O)NC2CCCN(CC(N)=O)C2)c(=O)[nH]1` (stereo unspecified), which cytotoxicity at 10 µM is on record?
Its cytotoxicity at 10 µM is 0.601%.

Which cytotoxicity at 10 µM does the source give for `CCOc1ccc(CNC(=O)N2CCCC(CO)C2)cc1F` (stereo unspecified) here?
The cytotoxicity at 10 µM was 8.21%.

With `CC(CO)(NC(=O)NCCc1ccc(Br)s1)C1CC1` (stereo unspecified) as the compound, how does the cytotoxicity at 10 µM read?
Its cytotoxicity at 10 µM is -2.43%.

With `O=C(NCC1CCOC1)c1cc(-c2cccc(Cl)c2)on1` (stereo unspecified) as the compound, how does the cytotoxicity at 10 µM read?
Its cytotoxicity at 10 µM is -8.75%.

Which cytotoxicity at 10 µM does the source give for `CC(C)CN1CC(c2nc(C3CC3)n[nH]2)CC1=O` (stereo unspecified) here?
Its cytotoxicity at 10 µM is -1.64%.

For `O=C(c1ccco1)N1CCOC2(COCCN(c3ncccn3)C2)C1` (stereo unspecified), which cytotoxicity at 10 µM is on record?
Its cytotoxicity at 10 µM is -102%.

For `CS(=O)(=O)c1cncnc1C1CCCN(C(=O)Cc2ccccc2F)C1` (stereo unspecified), which cytotoxicity at 10 µM is on record?
The cytotoxicity at 10 µM was 2.72%.

For `O=C(c1ccc2[nH]cnc2c1)N1CCC(Oc2ccccn2)CC1`, which cytotoxicity at 10 µM is on record?
The cytotoxicity at 10 µM was 1.59%.

Which cytotoxicity at 10 µM does the source give for `CCCNCc1cc2c(C)cc(C)cc2n2c(=O)n(C)nc12` here?
The cytotoxicity at 10 µM was -3.09%.

For `O=C(CN(C1=NCCCCC1)c1ccc(Cl)cc1)c1ccccc1`, which cytotoxicity at 10 µM is on record?
The cytotoxicity at 10 µM was 12.2%.

Which cytotoxicity at 10 µM does the source give for `CCOc1cccc(C2CC(=O)NCc3nc(N4CCCC4)sc32)c1` (stereo unspecified) here?
The cytotoxicity at 10 µM was -2.53%.

With `Cc1nc(NCC2CC2)nc2c1COCC21CCN(C(=O)C(C)(C)C)C1` (stereo unspecified) as the compound, how does the cytotoxicity at 10 µM read?
The cytotoxicity at 10 µM was -77.8%.

For `Cn1cc(CCNC(=O)NCc2ccc3c(c2)OCCO3)cn1`, which cytotoxicity at 10 µM is on record?
Its cytotoxicity at 10 µM is -10.7%.

With `CCN1CC(C(=O)NCCOc2ccc3c(c2)OCO3)CC1=O` (stereo unspecified) as the compound, how does the cytotoxicity at 10 µM read?
The cytotoxicity at 10 µM was -2.34%.

With `Cc1nc(N(C)C)nc2c1COCC21CCN(C(=O)C2CC2)C1` (stereo unspecified) as the compound, how does the cytotoxicity at 10 µM read?
Its cytotoxicity at 10 µM is 4.27%.

With `CCN1CCc2c(cccc2NC(=O)N(C)C2CCSC2)C1` (stereo unspecified) as the compound, how does the cytotoxicity at 10 µM read?
Its cytotoxicity at 10 µM is -49.1%.
